Measurements pooled from the literature.
Method: competition with immobilised ligand
RPS6KA6 N-terminal kinase domain: Ribosomal protein S6 kinase alpha-6, N-terminal kinase domain (RPS6KA6, Homo sapiens, UniProt Q9UK32)
RPS6KA6 C-terminal kinase domain: Ribosomal protein S6 kinase alpha-6, C-terminal kinase domain (RPS6KA6, Homo sapiens, UniProt Q9UK32)

Compound | target | effect on | concentration | remaining binding [%]
O=C(Nc1c[nH]nc1C(=O)NC1CCNCC1)c1cc(F)cc(F)c1 | RPS6KA6 N-terminal kinase domain | binding | 1 µM | 94
COc1cc(C(=O)N2CCC(N3CCN(C)CC3)CC2)ccc1Nc1ncc2c(n1)N(C)c1ccccc1C(=O)N2C | RPS6KA6 C-terminal kinase domain | binding | 10 µM | 2.2
CN(C)c1nccc(-c2cnn3ncccc23)n1 | RPS6KA6 C-terminal kinase domain | binding | 1 µM | 100
CCN1CCN(Cc2ccc(C(=O)Nc3ccc(C)c(Oc4ccc5c(c4)CC(=O)N5)c3)cc2C(F)(F)F)CC1 | RPS6KA6 N-terminal kinase domain | binding | 1 µM | 100
C[C@@H]1CN(c2cc(-c3nn(C)c4ccc(OC5(C)CC5)cc34)ncn2)C[C@H](C)O1 | RPS6KA6 C-terminal kinase domain | cell-free assay | 1 µM | 79
CN(c1nccc(-c2cnn3ncccc23)n1)C1CC1 | RPS6KA6 C-terminal kinase domain | binding | 1 µM | 100
Cn1nc(C(F)(F)F)cc1-c1cnc(N2CCc3cc(S(=O)(=O)Nc4c(F)cc(Cl)cc4F)cc(N4CCCC4=O)c32)nc1 | RPS6KA6 N-terminal kinase domain | cell-free assay | 1 µM | 85
CC1CCCN1c1nccc(-c2cnn3ncccc23)n1 (stereo not drawn) | RPS6KA6 N-terminal kinase domain | binding | 1 µM | 99
O=C(c1ccc(Nc2nccc(-c3cc4ccccc4s3)n2)cc1)N1CCC(N2CCCC2)CC1 | RPS6KA6 C-terminal kinase domain | binding | 1 µM | 63
CN(C)c1nccc(-c2cnc3ncccn23)n1 | RPS6KA6 N-terminal kinase domain | binding | 1 µM | 69
CCS(=O)(=O)c1cc2cc(C[C@@](O)(CC(C)(C)c3ccc(F)cc3C(N)=O)C(F)(F)F)[nH]c2cn1 | RPS6KA6 N-terminal kinase domain | cell-free assay | 1 µM | 100
CN(CCCC(F)(F)F)c1nccc(-c2cnn3ncccc23)n1 | RPS6KA6 N-terminal kinase domain | binding | 1 µM | 100
O=C(O)[C@H]1[C@H](Cn2nnc3ccccc3c2=O)CC[C@@H]1C(=O)c1ccc(OCCC2CCOCC2)cc1 | RPS6KA6 N-terminal kinase domain | cell-free assay | 1 µM | 86
O=C(c1ccc(Nc2ncc(Cl)c(-c3ccc(Cl)s3)n2)cc1)N1CCC(N2CCCC2)CC1 | RPS6KA6 N-terminal kinase domain | binding | 1 µM | 41
N[C@H]1CCN(c2nccc(-c3cnn4ncccc34)n2)C1 | RPS6KA6 N-terminal kinase domain | binding | 1 µM | 100
COc1ncc2cc3ccccc3nc2c1C#N | RPS6KA6 N-terminal kinase domain | cell-free assay | 5 µM | 100
CNC(=O)[C@@H]1CC[C@@H](n2c(-c3ccc4cnccc4c3)nc3ccc(C(=O)NCc4cccc(C(N)=O)c4)cc32)C1 | RPS6KA6 N-terminal kinase domain | binding | 1 µM | 100
Cc1cc(-n2nc(Cc3cc(F)cc(C(F)(F)F)c3)nc2C)ccc1C(N)=O | RPS6KA6 N-terminal kinase domain | cell-free assay | 1 µM | 89
Cc1cnc(Nc2ccc(C(=O)N3CCC(N4CCCC4)CC3)cc2)nc1-c1cc2ccccc2s1 | RPS6KA6 C-terminal kinase domain | binding | 1 µM | 72
Nc1ncc2c(n1)-c1c([nH]c3ccc(C#CC4CC4)cc13)CCCC2 | RPS6KA6 C-terminal kinase domain | binding | 1 µM | 91
CO[C@@H](C)c1c(Nc2ccc([C@@H](N(C)C(=O)C3CCS(=O)(=O)CC3)C(F)(F)F)cc2)cnc2cc(Cl)nn12 | RPS6KA6 C-terminal kinase domain | cell-free assay | 1 µM | 98
